According to ChEMBL document CHEMBL3616442, “Unconventional Knoevenagel-type indoles: Synthesis and cell-based studies for the identification of pro-apoptotic agents” (Eur J Med Chem, 2015):

What was measured:
[1] = Growth inhibition of human SF295 cells after 48 hrs by sulforhodamine B assay; type: functional; details: SF-295, 48 h
M14 = assay: Growth inhibition of human M14 cells after 48 hrs by sulforhodamine B assay; type: functional; details: M14, 48 h
Method in brief: (§1)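 NCI 60-cell-line screen. Compounds tested at five 10-fold dilutions from 10^-4 to 10^-8 M. Cells exposed for the last 48 h of a 72 h incubation, growth estimated by sulforhodamine B protein assay. GI50 is the concentration giving 50% growth inhibition. Values beyond the tested range are expressed as greater or lesser than the extreme concentration.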

NCI-H23 = assay: Growth inhibition of human NCI-H23 cells after 48 hrs by sulforhodamine B assay; type: functional; details: NCI-H23, 48 h; method in brief: as §1
PC-3 = assay: Growth inhibition of human PC3 cells after 48 hrs by sulforhodamine B assay; type: functional; details: PC-3, 48 h
MT4 = assay: Antiproliferative activity against human MT4 cells after 96 hrs by MTT assay; type: functional, cell-based; details: MT4, 96 h
Method in brief: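 Exponentially growing MT-4 cells (CD4+ human T-cells carrying integrated HTLV-1 genome), seeded at 1×10^5 cells/mL in RPMI-1640 with 10% FCS and antibiotics. Serial dilutions of compound (DMSO stock 100 mM, diluted in medium), 37 °C, 5% CO₂, 96 h. Viability read by MTT. 50% inhibition versus untreated controls by linear regression. Mean ± SD of three independent determinations.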

[2] = Growth inhibition of human EKVX cells after 48 hrs by sulforhodamine B assay; type: functional; method in brief: as §1
KM12 = assay: Growth inhibition of human KM12 cells after 48 hrs by sulforhodamine B assay; type: functional; details: KM12, 48 h; method in brief: as §1
SK-OV-3 = assay: Growth inhibition of human SKOV3 cells after 48 hrs by sulforhodamine B assay; type: functional; details: SK-OV-3, 48 h
[3] = Growth inhibition of human Hs 578T cells after 48 hrs by sulforhodamine B assay; type: functional; method in brief: as §1
T47D = assay: Growth inhibition of human T47D cells after 48 hrs by sulforhodamine B assay; type: functional
MCF7 = assay: Growth inhibition of human MCF7 cells after 48 hrs by sulforhodamine B assay; type: functional; details: MCF7, 48 h; method in brief: as §1
SR = assay: Growth inhibition of human SR cells after 48 hrs by sulforhodamine B assay; type: functional
ACHN = assay: Growth inhibition of human ACHN cells after 48 hrs by sulforhodamine B assay; type: functional; method in brief: as §1
SNB-75 = assay: Growth inhibition of human SNB75 cells after 48 hrs by sulforhodamine B assay; type: functional; details: SNB-75, 48 h
SK-MEL-5 = assay: Growth inhibition of human SK-MEL-5 cells after 48 hrs by sulforhodamine B assay; type: functional; details: SK-MEL-5, 48 h
U-251 = assay: Growth inhibition of human U251 cells after 48 hrs by sulforhodamine B assay; type: functional; details: U-251, 48 h
OVCAR-4 = assay: Growth inhibition of human OVCAR4 cells after 48 hrs by sulforhodamine B assay; type: functional; details: OVCAR-4, 48 h; method in brief: as §1
MDA-MB-468 = assay: Growth inhibition of human MDA-MB-468 cells after 48 hrs by sulforhodamine B assay; type: functional; details: MDA-MB-468, 48 h; method in brief: as §1
K562 = assay: Growth inhibition of human K562 cells after 48 hrs by sulforhodamine B assay; type: functional; details: K562, 48 h; method in brief: as §1
HL-60(TB) = assay: Growth inhibition of human HL-60(TB) cells after 48 hrs by sulforhodamine B assay; type: functional; details: HL-60, 48 h
Method in brief: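 NCI 60-cell-line screen, HL-60(TB) included. Compound given at five 10-fold dilutions from 10^-4 to 10^-8 M. Cells exposed for the last 48 h of a 72 h incubation. Growth or viability estimated by sulforhodamine B protein assay. GI50 is the concentration giving 50% growth inhibition. Values outside the tested range are reported as greater or less than the highest or lowest concentration.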

NCI-H522 = assay: Growth inhibition of human NCI-H522 cells after 48 hrs by sulforhodamine B assay; type: functional; details: NCI-H522, 48 h; method in brief: as §1
HCT-116 = assay: Growth inhibition of human HCT116 cells after 48 hrs by sulforhodamine B assay; type: functional; details: HCT-116, 48 h; method in brief: as §1
[4] = Growth inhibition of human LOXIMVI cells after 48 hrs by sulforhodamine B assay; type: functional; details: LOX IMVI; method in brief: as §1
CAKI-1 = assay: Growth inhibition of human CAKI-1 cells after 48 hrs by sulforhodamine B assay; type: functional; details: CAKI-1, 48 h; method in brief: as §1
A549 = assay: Growth inhibition of human A549 cells after 48 hrs by sulforhodamine B assay; type: functional; details: A549, 48 h; method in brief: as §1
[5] = Growth inhibition of human RXF393 cells after 48 hrs by sulforhodamine B assay; type: functional; details: RXF 393, 48 h
[6] = Growth inhibition of human COLO205 cells after 48 hrs by sulforhodamine B assay; type: functional; details: COLO 205, 48 h; method in brief: as §1
[7] = Growth inhibition of human RPMI8226 cells after 48 hrs by sulforhodamine B assay; type: functional; details: RPMI-8226, 48 h
NCI-H460 = assay: Growth inhibition of human NCI-H460 cells after 48 hrs by sulforhodamine B assay; type: functional; details: NCI-H460, 48 h; method in brief: as §1
MDA-MB-435 = assay: Growth inhibition of human MDA-MB-435 cells after 48 hrs by sulforhodamine B assay; type: functional; details: MDA-MB-435, 48 h; method in brief: as §1
[8] = Growth inhibition of human HOP92 cells after 48 hrs by sulforhodamine B assay; type: functional; details: HOP-92, 48 h; method in brief: as §1
UACC-62 = assay: Growth inhibition of human UACC62 cells after 48 hrs by sulforhodamine B assay; type: functional; details: UACC-62, 48 h

O=C(/C(=C\c1c(-c2ccccc2)[nH]c2ccccc12)S(=O)(=O)c1ccccc1)c1ccccc1
GI50 [1]: 3.5 µM
GI50 (M14): 15.6 µM
GI50 (NCI-H23): 9.6 µM
GI50 (PC-3): 5 µM
EC50 (MT4): 3 µM
GI50 [2]: 4.6 µM
GI50 (KM12): 5.1 µM
GI50 (SK-OV-3): 7.6 µM
GI50 [3]: 39.5 µM
GI50 (T47D): 3.4 µM
GI50 (MCF7): 5 µM
GI50 (SR): 9.9 µM
GI50 (ACHN): 6.7 µM
GI50 (SNB-75): 10.1 µM
GI50 (SK-MEL-5): 9 µM
GI50 (U-251): 8.6 µM
GI50 (OVCAR-4): 6.6 µM
GI50 (MDA-MB-468): 4.2 µM
GI50 (K562): 6.5 µM
GI50 (HL-60(TB)): 5 µM
GI50 (NCI-H522): 91.8 µM
GI50 (HCT-116): 4.9 µM
GI50 [4]: 74.7 µM
GI50 (CAKI-1): 3.1 µM
GI50 (A549): 35 µM
GI50 [5]: 97.1 µM
GI50 [6]: 7.8 µM
GI50 [7]: 7.6 µM
GI50 (NCI-H460): 5.9 µM
GI50 (MDA-MB-435): 3.9 µM
GI50 [8]: 5 µM
GI50 (UACC-62): 9 µM
